Data published in ChEMBL document CHEMBL4819012, “Discovery of novel 2-aryl-3-sulfonamido-pyridines (HoAns) as microtubule polymerization inhibitors with potent antitumor activities” (Eur J Med Chem, 2021).
The source made the active and inactive calls. The calls are words filed in the database; no cut-off is given here.

Legend:
RKO = test: Antiproliferative activity against human RKO cells assessed as cell viability measured after 72 hrs by MTS method; format: functional, cell-based
Outline: (§1)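 Log-phase cells plated at 5×10^3–6×10^3 per well for 24 h, then given graded compound concentrations in fresh medium for 72 h, five replicate wells. Medium replaced with medium containing 10% MTS, 30 min or more at 37 °C in dark; OD 490 nm read. IC50 by nonlinear regression; mean ± SD of at least three experiments.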

PANC-1 = test: Antiproliferative activity against human PANC-1 cells assessed as cell viability measured after 72 hrs by MTS method; format: functional, cell-based; conditions: PANC-1, 72 h; outline: as §1
[1] = Antiproliferative activity against human HCCLM3 cells assessed as cell viability measured after 72 hrs by MTS method; format: functional, cell-based; conditions: HCCLM3, 72 h; outline: as §1
MCF7 = test: Antiproliferative activity against human MCF7 cells assessed as cell viability at 10 uM measured after 72 hrs by MTS method; format: functional; conditions: read-out: Activity
Outline: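 Single-concentration screen at 10 µM for 72 h. Log-phase cells plated at 5×10^3–6×10^3 per well for 24 h before dosing, five replicate wells. Viability measured by MTS: 10% MTS in fresh medium, 30 min or more at 37 °C in dark, absorbance 490 nm.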

SK-BR-3 = test: Antiproliferative activity against human SK-BR-3 cells assessed as cell viability measured after 72 hrs by MTS method; format: functional, cell-based; conditions: SK-BR-3, 72 h; outline: as §1
BT-474 = test: Antiproliferative activity against human BT-474 cells assessed as cell viability measured after 72 hrs by MTS method; format: functional, cell-based; conditions: BT-474, 72 h; outline: as §1
A549 = test: Antiproliferative activity against human A549 cells assessed as cell viability measured after 72 hrs by MTS method; format: functional, cell-based; conditions: A549, 72 h; outline: as §1
PLC-PRF-5 = test: Antiproliferative activity against human PLC-PRF-5 cells assessed as cell viability measured after 72 hrs by MTS method; format: functional, cell-based; conditions: PLC-PRF-5, 72 h; outline: as §1
SW480 = test: Antiproliferative activity against human SW480 cells assessed as cell viability measured after 72 hrs by MTS method; format: functional, cell-based; conditions: SW480, 72 h; outline: as §1
NCI-H460 = test: Antiproliferative activity against human NCI-H460 cells assessed as cell viability measured after 72 hrs by MTS method; format: functional, cell-based; conditions: NCI-H460, 72 h; outline: as §1
SW-620 = test: Antiproliferative activity against human SW-620 cells assessed as cell viability measured after 72 hrs by MTS method; format: functional, cell-based; conditions: SW-620, 72 h; outline: as §1
Sus scrofa = species: Sus scrofa; test: Inhibition of pig tubulin polymerization at 10 uM measured every minute for 60 mins by microplate reader method
Outline: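 Kit assay with porcine tubulin (>97% pure) at 4 mg/mL in PIPES 80 mM, MgCl2 2 mM, EGTA 0.5 mM, pH 6.9, with GTP. Compound at 10 μM final (from 100 μM working solution) preincubated 5 min at 37 °C in a prewarmed plate before cold tubulin mix is added. A340 read every minute for 60 min at 37 °C.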

Tubulin (Homo sapiens) [2] = target: T1, Tubulin (Homo sapiens) (UniProt P68371+Q9H4B7+P0DPH7+P68366+Q13509+Q71U36+P04350+Q3ZCM7+P07437+P68363+Q9BQE3+Q6PEY2+Q13885+Q9BVA1+Q9BUF5); test: Inhibition of tubulin polymerization in human RKO cells assessed as fragmentation of microtubule at 1 uM measured 24 hrs by DAPI staining based immunoflourescence assay; format: cell-based
Outline: (§2)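 RKO cells on coverslips (2.5×10^5 per well) incubated overnight, then treated for 24 h at 0.5 or 1 μM, DMSO, or 1 μM comparators. Fixed in cold methanol 10 min, permeabilized with 0.25% Triton X-100, blocked in 1% BSA at 4 °C overnight. Stained with anti-β-tubulin (1:100, 2 h RT) and Alexa Fluor 594 secondary (1:500, 1 h), nuclei with DAPI; imaged by fluorescence microscopy.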

Tubulin (Homo sapiens) [3] = target: T1, Tubulin (Homo sapiens); test: Inhibition of tubulin polymerization in human RKO cells assessed as morphology changed to fusiform at 1 uM measured 24 hrs by DAPI staining based immunoflourescence assay; format: cell-based; conditions: in the assay text read “changed to round from fusiform” for “changed to fusiform”; outline: as §2

## N#Cc1ccc(-c2ncccc2NS(=O)(=O)c2ccc3ccccc3c2)cc1F
RKO
  IC50: 2.92 µM
PANC-1
  IC50: 10 µM
[1]
  IC50: 8.87 µM

## COc1ccc(-c2ncccc2NS(=O)(=O)c2ccc(OC)cc2)cc1
MCF7
  viability at 10 µM: > 70%

## COc1ccc(S(=O)(=O)Nc2cccnc2-c2ccc(OC)c(OC)c2)cc1
MCF7
  viability at 10 µM: > 70%

## COc1ccc(S(=O)(=O)Nc2cccnc2-c2cccc(OC)c2OC)cc1
MCF7
  viability at 10 µM: > 70%

## COc1ccc(S(=O)(=O)N(c2cccnc2-c2cccc(OC)c2OC)S(=O)(=O)c2ccc(OC)cc2)cc1
MCF7
  viability at 10 µM: > 70%

## COc1ccc(S(=O)(=O)Nc2cccnc2-c2c(OC)cccc2OC)cc1
MCF7
  viability at 10 µM: > 70%

## COc1ccc(S(=O)(=O)Nc2cccnc2-c2ccnnc2)cc1
MCF7
  viability at 10 µM: > 70%

## COc1ccc(S(=O)(=O)Nc2cccnc2-c2ccc3c(c2)OCO3)cc1
MCF7
  viability at 10 µM: > 70%

## COc1ccc(S(=O)(=O)Nc2cccnc2-c2ccc(C#N)c(F)c2)cc1OC
RKO
  IC50: > 10 µM
PANC-1
  IC50: > 10 µM
[1]
  IC50: > 10 µM

## COc1ccc(S(=O)(=O)Nc2cccnc2-c2cccc(C#N)c2)cc1
MCF7
  viability at 10 µM: > 70%

## COc1ccc(S(=O)(=O)Nc2cccnc2-c2ccc(C(F)(F)F)cc2)cc1
RKO
  IC50: 4.05 µM
SK-BR-3
  IC50: > 10 µM
PANC-1
  IC50: > 10 µM
BT-474
  IC50: > 10 µM
A549
  IC50: > 10 µM
PLC-PRF-5
  IC50: > 10 µM
[1]
  IC50: > 10 µM
SW480
  IC50: 9.21 µM
NCI-H460
  IC50: > 10 µM
SW-620
  IC50: 6.82 µM

## COc1ccc(S(=O)(=O)Nc2cccnc2-c2cccc3c2oc2ccccc23)cc1
MCF7
  viability at 10 µM: > 70%

## COc1ccc(S(=O)(=O)Nc2cccnc2-c2ccc(O)cc2)cc1
MCF7
  viability at 10 µM: > 70%

## COc1ccc(S(=O)(=O)Nc2cccnc2-c2cccc([N+](=O)[O-])c2)cc1
MCF7
  viability at 10 µM: > 70%

## COc1ccc(S(=O)(=O)Nc2cccnc2-c2ccccc2OC)cc1
MCF7
  viability at 10 µM: > 70%

## COc1ccc(S(=O)(=O)N(c2cccnc2-c2ccc(OC)cc2OC)S(=O)(=O)c2ccc(OC)cc2)cc1
MCF7
  viability at 10 µM: > 70%

## COc1ccc(S(=O)(=O)Nc2cccnc2-c2ccc(OC)cc2OC)cc1
MCF7
  viability at 10 µM: > 70%

## COc1ccc(S(=O)(=O)Nc2cccnc2-c2cccnc2)cc1
MCF7
  viability at 10 µM: > 70%

## COc1ccc(S(=O)(=O)Nc2cccnc2-c2ccncc2)cc1
MCF7
  viability at 10 µM: > 70%

## COc1ccc(S(=O)(=O)Nc2cccnc2-c2ccc([N+](=O)[O-])cc2)cc1
RKO
  IC50: 1.4 µM
SK-BR-3
  IC50: 6.31 µM
PANC-1
  IC50: 7.19 µM
BT-474
  IC50: > 10 µM
A549
  IC50: > 10 µM
PLC-PRF-5
  IC50: 5.3 µM
[1]
  IC50: 7.6 µM
SW480
  IC50: 3.85 µM
NCI-H460
  IC50: > 10 µM
SW-620
  IC50: 3.62 µM

## C=CCc1ccc(O)c(-c2ccc(O)c(CC=C)c2)c1 [HONOKIOL]
MCF7
  viability at 10 µM: > 70%

## COc1ccc(S(=O)(=O)Nc2cccnc2-c2cccc(OC)c2)cc1
MCF7
  viability at 10 µM: > 70%

## N#Cc1ccc(-c2ncccc2NS(=O)(=O)c2ccccc2)cc1F
RKO
  IC50: > 10 µM
PANC-1
  IC50: > 10 µM
[1]
  IC50: > 10 µM

## COc1ccc(S(=O)(=O)Nc2cccnc2-c2cccc(N)c2)cc1
MCF7
  viability at 10 µM: > 70%

## COc1ccc(S(=O)(=O)Nc2cccnc2-c2cccc(O)c2)cc1
MCF7
  viability at 10 µM: > 70%

## COc1ccc(S(=O)(=O)Nc2cccnc2-c2cc(OC)c(OC)c(OC)c2)cc1
MCF7
  viability at 10 µM: > 70%

## N#Cc1ccc(-c2ncccc2NS(=O)(=O)c2ccc(Br)cc2)cc1F
RKO
  IC50: > 10 µM
PANC-1
  IC50: > 10 µM
[1]
  IC50: > 10 µM
MCF7
  viability at 10 µM: > 70%

## Cc1ccc(S(=O)(=O)Nc2cccnc2-c2ccc(C#N)c(F)c2)cc1
RKO
  IC50: 9.21 µM
PANC-1
  IC50: > 10 µM
[1]
  IC50: > 10 µM
MCF7
  viability at 10 µM: > 70%

## COc1ccc(S(=O)(=O)Nc2cccnc2-c2ccc(C#N)cc2)cc1
RKO
  IC50: 0.259 µM
SK-BR-3
  IC50: 0.746 µM
PANC-1
  IC50: 1.09 µM
BT-474
  IC50: 1.34 µM
A549
  IC50: 2.46 µM
PLC-PRF-5
  IC50: 0.816 µM
[1]
  IC50: 0.747 µM
SW480
  IC50: 0.204 µM
NCI-H460
  IC50: 1.5 µM
SW-620
  IC50: 0.607 µM

## COc1ccc(S(=O)(=O)N(c2cccnc2-c2cc(OC)ccc2OC)S(=O)(=O)c2ccc(OC)cc2)cc1
MCF7
  viability at 10 µM: > 70%

## COc1ccc(S(=O)(=O)Nc2cccnc2-c2cc(OC)ccc2OC)cc1
MCF7
  viability at 10 µM: > 70%

## N#Cc1ccc(-c2ncccc2NS(=O)(=O)c2ccc(Cl)cc2)cc1F
RKO
  IC50: > 10 µM
PANC-1
  IC50: > 10 µM
[1]
  IC50: > 10 µM
MCF7
  viability at 10 µM: > 70%

## N#Cc1ccc(-c2ncccc2NS(=O)(=O)c2ccc(C(F)(F)F)cc2)cc1F
RKO
  IC50: > 10 µM
PANC-1
  IC50: > 10 µM
[1]
  IC50: > 10 µM

## N#Cc1ccc(-c2ncccc2NS(=O)(=O)c2ccc(OC(F)(F)F)cc2)cc1F
RKO
  IC50: > 10 µM
PANC-1
  IC50: > 10 µM
[1]
  IC50: > 10 µM

## CC(=O)O[C@H]1C(=O)[C@@]2(C)[C@H]([C@H](OC(=O)c3ccccc3)[C@]3(O)C[C@H](OC(=O)[C@H](O)[C@@H](NC(=O)c4ccccc4)c4ccccc4)C(C)=C1C3(C)C)[C@]1(OC(C)=O)CO[C@@H]1C[C@@H]2O
Sus scrofa
  inhibition: inactive
Tubulin (Homo sapiens) [2]
  inhibition: inactive
Tubulin (Homo sapiens) [3]
  inhibition: inactive

## COc1ccc(S(=O)(=O)N(c2cccnc2-c2ccc3c(c2)OCO3)S(=O)(=O)c2ccc(OC)cc2)cc1
MCF7
  viability at 10 µM: > 70%

## COc1ccc(S(=O)(=O)Nc2cccnc2-c2ccccc2)cc1
RKO
  IC50: 4.32 µM
SK-BR-3
  IC50: > 10 µM
PANC-1
  IC50: > 10 µM
BT-474
  IC50: > 10 µM
A549
  IC50: > 10 µM
PLC-PRF-5
  IC50: > 10 µM
[1]
  IC50: > 10 µM
SW480
  IC50: > 10 µM
NCI-H460
  IC50: > 10 µM
SW-620
  IC50: 7.89 µM

## COc1ccc(S(=O)(=O)Nc2cccnc2-c2cc(OC)cc(OC)c2)cc1
MCF7
  viability at 10 µM: > 70%

## COc1ccc(S(=O)(=O)Nc2cccnc2-c2ccccc2O)cc1
MCF7
  viability at 10 µM: > 70%

## COc1ccc(S(=O)(=O)Nc2cccnc2-c2ccc(N)cc2)cc1
MCF7
  viability at 10 µM: > 70%

## COc1ccc(S(=O)(=O)Nc2cccnc2-c2ccc(OCc3ccccc3)cc2)cc1
MCF7
  viability at 10 µM: > 70%
